Drawing on ChEMBL document CHEMBL1124236, “Homoallylic amines related to zimeldine. A comparative study on neuronal serotonin and norepinephrine reuptake based on conformational analysis” (J Med Chem, 1988), this text covers Ratio, ED50 and IC50 for ten compounds.

For orientation: ED50 means the midpoint of the dose-response relation. Higher therefore signals weaker potency. By pIC50 is commonly meant −log10 of the IC50, conventionally taken in molar units. Higher therefore signals a low IC50.

Test [1] is described as follows: Selectivity expressed as ratio between NE and 5-HT uptake inhibition in rat synaptosomes. Format: functional, subcellular. Particulars: Brain.
For test [2], the system named is Mus musculus. Description: Ex vivo inhibition of the accumulation of (-)-[3H]Norepinephrine in slices from the middle part of the mouse brain. (i.p.). Type of test: functional. Conditions: ip. The method, boiled down:
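Compound given i.p.; mice killed 60 min later. Brain slices (about 1 mm) preincubated 5 min at 37 °C in Krebs-Henseleit buffer with 1 × 10^-4 M pargyline, glucose, ascorbate and EDTA under 6.5% CO2/O2. Then 5 min with 1 × 10^-7 M [3H]NE plus 1 × 10^-7 M [14C]-5-HT, counted by double labelling. Active uptake is the cocaine-sensitive (5 × 10^-4 M) part. 3–4 doses, 4 mice/dose; ED50 from semilog plots.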

For test [3], the species on record is Rattus norvegicus. Description: In vitro inhibition of the accumulation of (-)-[3H]Norepinephrine in synaptosomes from the rat brain cortex. Format: functional.
Test [4] in a line: Selectivity expressed as ratio between NE and 5-HT uptake inhibition in mouse brain slices. Type of test: functional.
The species entered for test [5] is Mus musculus. Description: In vitro inhibition of the accumulation of (-)-[3H]Norepinephrine in slices from the middle part of the mouse brain. Format: functional.

pIC50: −log10 of the molar value.

Take `CNC/C=C(/c1ccc(Br)cc1)c1cccnc1` [NOMELIDINE]: the Ratio in test [1] came to 6.3. The ED50 in test [2] is over 102 µmol/kg. In addition, in test [3], the negative-log IC50 (pIC50) is 6.62.
For the compound `CN(C)C/C=C(\c1ccc(Br)cc1)c1cccnc1`, the Ratio in test [1] was determined as 0.68. Besides, the 50% effect level in test [2] (ED50) was put at a dose of 25 µmol/kg. The pIC50 in test [3] was 6.82.
For the compound `CNCC/C=C(/c1ccc(Br)cc1)c1cccnc1`, the Ratio was over 50 in test [4] and 28 in test [1]. Also, the ED50 in test [2] was over 98 µmol/kg. Also, the results for the pIC50 in test [5] and in test [3] were under 4.60 and 5.18, respectively.
For `CNCC/C=C(\c1ccc(Br)cc1)c1cccnc1` the same measures were 2.1, 0.71, 98 µmol/kg, 6.60 and 6.00.
The matching figures for `CN(C)CC/C=C(\c1ccc(Br)cc1)c1cccnc1`: 1.1, 0.54, 95 µmol/kg, 5.11 and 5.85.
As for `CN(C)CCC=C1c2ccccc2CCc2ccccc21` [AMITRIPTYLINE], the Ratio turned out to be 1.9 in test [4] and 0.19 in test [1]. This compound also yielded an ED50 in test [2] of 114 µmol/kg. Moreover, the pIC50 in test [5] is 5.27; in test [3] it was 7.21.
For `CN(C)CC/C=C(/c1ccc(Br)cc1)c1cccnc1` the same measures were over 27, 45, over 95 µmol/kg, under 4.62 and 4.65.
The matching figures for `CNCCC=C1c2ccccc2CCc2ccccc21` [NORTRIPTYLINE]: 0.075, 0.0035, 67 µmol/kg, 6.30 and 8.15.
For the compound `CNC/C=C(\c1ccc(Br)cc1)c1cccnc1` [NORZIMELIDINE], the Ratio in test [1] was found to be 0.058. In addition, it took a dose of 25 µmol/kg to reach the 50% effect level in test [2] (ED50). Further, the pIC50 in test [3] was 8.34.
The matching figures for `CN(C)C/C=C(/c1ccc(Br)cc1)c1cccnc1` [ZIMELDINE]: 32, over 98 µmol/kg and 5.49.
